Data reported in the EternaBench riboswitch data.

System: MS2 coat protein
Test: apparent Kd, MS2 coat protein; higher = weaker binding; RNA-MaP array; FMN 200 µM where present
In short: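 Stalled E. coli RNA polymerase transcribed each design on Illumina sequencing-chip clusters. The clusters were titrated with SNAP-549-labelled MS2 coat protein, starting at 0.7 or 1.5 nM and doubling up to 3 µM, first without ligand and then with constant ligand, in 100 mM Tris-HCl pH 7.5, 80 mM KCl, 4 mM MgCl2, BSA, DTT, yeast tRNA and Tween-20. Green signal was normalised to red-channel RNA signal and to the control-cluster median Fmax. The apparent Kd is the median of filtered binding-curve fits made for each cluster.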

[1] = designed as: OFF switch for flavin mononucleotide, no ligand
[2] = ligand present: flavin mononucleotide, designed as: OFF switch for flavin mononucleotide
[3] = designed as: ON switch for flavin mononucleotide, no ligand
[4] = ligand present: flavin mononucleotide, designed as: ON switch for flavin mononucleotide

| Sequence | apparent Kd [1] [nM] | apparent Kd [2] [nM] | apparent Kd [3] [nM] | apparent Kd [4] [nM] |
| --- | --- | --- | --- | --- |
| AAAAACGUAGGAUAUACAUGAAAAAAAAAAAAAAAAAAAAGACAUGAGGAUCACCCAUGUAGAAGGGCGAAAAA | 115 | 104 |  |  |
| GGAUCUUGGGUCAGGAUAUGCUGAUAGUUAUGUCAGCAGAAGGGACAUGAGGAUCACCCAUGUGCUCGGUUUUG | 11.1 | 19.7 |  |  |
| AAAACAUGAGGAUCACCCAUGUAAAGUUCGGUUAAUAGAGGUGAGGAUAUACUAAAUUUUGGGUGGUAGAAGGCACUGGGUACA |  |  | 122 | 105 |
| CUGUUCCGUGUAGGAUAUGCAUAUUCCCAUUAUGCAGAAGGACAUGAGGAUCACCCAUGUAUGUUAUUAUCAUGUGUUACAUGC | 44.4 | 453 |  |  |
| AUAAGUGCAGGAUAUACGGGAAGCUAGCGAAAGCUAGCAAAACAUGAGGAUCACCCAUGUAGAAGGGCACAAUA | 57.4 | 121 |  |  |
| AUUUCGUCAGGAUAUCCUAGUAAUUGUUUCAUAUUUACAAAGGAGAAGGGACAUGAGGAUCACCCAUGUUGGUC | 64.6 | 116 |  |  |
| CUUUUGUGAGGAUAUUCGUAGUAGGUAAAUAAAACUAUUACGGAGAAGGCACAUGAGGAUCACCCAUGUUCCUU | 18.1 | 54.2 |  |  |
| ACAUGAGGAUCACCCAUGUAAAAUUAGGAUAUAUGACUGCACAUGAGGUUCACCCAUGUUCUACCGUAGAAGGGAUAAAUAAUU |  |  | 71.1 | 75.6 |
| UGAUAGCACAGAGGAUAUGCGUUGUGUUCUCUCUACAUGAGGAUCACCCAUGUAGAAGGCUGUGCUAUCUAAGUCGGAAACGAU | 8.81 | 36.9 |  |  |
| GAUUUAGAGCAGGAUAUCAUAGAAUUAUAUGAAUGAGAAGGGCUCACAUGAGGAUCACCCAUGUGGUCCUAGAU | 21.1 | 167 |  |  |
| UAUAUAUAGUAAGGAUAUGUAUUAAUUUAAUAAACAGAAGGUACUGACAUGAGGAUCACCCAUGUUUUAGUGUGGGCAUGUAGA | 98 | 140 |  |  |
| UUUUAACAUGAGGAUCACCCAUGUGAGGAUAUCGAAAUUUAUAUUUAUAUUUAUAAUUCGAGAAGGCACAUUUU | 179 | 141 |  |  |
| GUUUCGGGAGGAUAUGCGUGGAUUAUUCUCGUAUGUUGUUUACAUGAGGAUCACCCAUGUAGAAGGUCUGGAGC | 193 | 300 |  |  |
| UUUUAACAUGAGGAUCACCCAUGUGAGGAUAUCGAUAUUUAUAUUAAUAUUAAUAAAACGAGAAGGCACAUUUU | 71 | 87.2 |  |  |
| UACAUGAGGAUCACCCAUGUUUUGUCGUGUAUGGUAUUUAUCUAGGAUAUCGUGUUAUUUAACCACGAGAAGGAGAGUAUCAAU | 27.5 | 26.7 |  |  |
| AGAUUACGAGGAUAUCGAUUUUAGUACAUGAGGAUCACCCAUGUUAUCCAGGUCUCGUUUCGAGAAGGCGUGAUUC | 303 | 132 |  |  |
| CUCAUGUUAGGAUAUGCGCCCAGCCUAGUGGCCGGGCUCUAGCAGAAGGAACAUGAGGAUCACCCAUGUUUGCA | 62.5 | 18.6 |  |  |
| GGUACUCAAAGAGUACUUGGUCGAACAUGAGGAUCACCCAUGUAGGAUAUGCAAAGCAAGAAGUAGCAGAAGGACAUGUGCAGC | 13.5 | 36.1 |  |  |
| AACAUGAGGAUCACCCAUGUCCCACCAGAAGGCUGGCGGUGGUAGGAAAGGCUACGACAAAUAACAGAGGAUAUGGUGAAUGCA |  |  | 88.9 | 20.8 |
| GAGGAACAUGAGGAUCACCCAUGUGAGGAUAUGCAUAGUGAGGUAGUAGACGUUUAUUGCAGAAGGUACACUGA | 27.4 | 27.8 |  |  |
| UCAUACAUUCGAGGAUAUCGGUGAUUAAUUUUACGAGAAGGCGAUAUAAGAUUUAAUUUUUAAGACAUGAGGAUCACCCAUGUA |  |  | 30.7 | 29.6 |
